Assay results of several laboratories.
Lines come from different studies, so protocols differ. In brackets after ≈: the same amount, converted by molar mass.

For `CC1(C)S[C@@H]2[C@H](NC(=O)[C@H](N)c3ccccc3)C(=O)N2[C@H]1C(=O)O`, the inhibition zone was 27 mm (Listeria monocytogenes; microbial growth, well diffusion; ATCC7644; 60000 µg/mL).
`CC(C)CCCCCCCCCCCCCCc1cc(O)cc(O)c1` has an IC50 of 10.2 µM (Bacillus subtilis; microbial growth).
The MIC of `CCCC[C@H]1CN(c2cccc(OC(F)(F)F)c2)C(=O)CN1Cc1cncn1Cc1ccc(Br)cc1` is reported as 3 to 6 µM (Cryptococcus neoformans; microbial growth, broth dilution).
`O=C(NN=Cc1ccc(O)c(Br)c1)c1cccc(Br)c1` has an MIC of 0.3 µg/mL (Cryptococcus neoformans; microbial growth, broth dilution).
For `CC(=O)C1=C(O)C(CC(C)C)NC1=O` (stereo not shown), the MIC was greater than 200 µg/mL (Proteus vulgaris; microbial growth; ATCC33420).
With `O=C(CCCCc1ccccc1)CP(=O)(O)O` the MIC was greater than 200 µg/mL (Bacillus subtilis; microbial growth; ATCC23857).
`CC(C)C(C)CCCCCCCCCCCc1cc(O)cc(O)c1` (stereo not shown) has an IC50 of 11.4 µM (Bacillus subtilis; microbial growth).
With `CCCCCOc1ccc(-c2cc(-c3ccc(C(=O)N[C@H]4C[C@@H](O)[C@@H](O)NC(=O)[C@@H]5[C@@H](O)[C@@H](C)CN5C(=O)[C@H]([C@H](O)CC(N)=O)NC(=O)[C@H]([C@H](O)[C@@H](O)c5ccc(O)c(OS(=O)(=O)O)c5)NC(=O)[C@@H]5C[C@@H](O)CN5C(=O)[C@H]([C@@H](C)O)NC4=O)cc3)no2)cc1` the MIC50 was 0.06 µg/mL (≈ 0.0472 µM) (Nakaseomyces glabratus; microbial growth).
The MIC of `CCCC(=O)CP(=O)(O)O` is reported as greater than 200 µg/mL (Bacillus subtilis; microbial growth; ATCC23857).
For `Cc1c(NN=C(C#N)C2=NC(=O)CS2)c(=O)n(-c2ccccc2)n1C`, the inhibition zone was 26 mm (Bacillus subtilis; microbial growth, well diffusion; 100000 µg/mL).
With `C=CCCCCCCCCC(=O)C(F)(F)P(=O)(O)O` the MIC was 200 µg/mL (Bacillus subtilis; microbial growth; ATCC23857).
`CCCCCCCCCCCCCCCCCCCCc1cc(O)cc(O)c1` gave an IC50 of greater than 200 µM (Bacillus subtilis; microbial growth).
For `CCCCCCCC/C=C\CCCCCCCCNC(=O)CP(=O)(O)O`, the MIC was 200 µg/mL (Bacillus subtilis; microbial growth; ATCC23857).
The MBC of `O=C(O)c1cn(C2CC2)c2cc(N3CCNCC3)c(F)cc2c1=O` is reported as 19 µM (≈ 6.3 µg/mL) (Bacillus subtilis; microbial killing).
With `O=C(CCCCCCCCCCOc1ccccc1)CP(=O)(O)O` the MIC was greater than 200 µg/mL (Bacillus subtilis; microbial growth; ATCC23857).
The MIC of `CC[C@H](C)C[C@H](C)CCCCCCCCC(=O)N[C@H]1C[C@@H](O)[C@@H](NCCN)NC(=O)[C@@H]2[C@@H](O)CCN2C(=O)[C@H]([C@H](O)CCN)NC(=O)[C@H]([C@H](O)[C@@H](O)c2ccc(O)cc2)NC(=O)[C@@H]2C[C@@H](O)CN2C(=O)[C@H]([C@@H](C)O)NC1=O` is reported as 0.25 µg/mL (Nakaseomyces glabratus; microbial growth, broth dilution; MY1381).
